Experimental data taken from ChEMBL document CHEMBL1144932, “Design, synthesis, and biological properties of new bis(acridine-4-carboxamides) as anticancer agents” (J Med Chem, 2003).

Assays:
[1] = Apparent equilibrium constant for DNA binding (G-C); format: ADME
Method in brief: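 Ethidium displacement at pH 7.0 in buffer of 10 mM Na2HPO4, 10 mM NaH2PO4, 1 mM EDTA with 1.26 μM ethidium bromide and 1 μM CT-DNA, [poly(dA-dT)]2 or [poly(dG-dC)]2. Drug stock (~5 mM in DMSO) added serially. Fluorescence read at 20 °C, excitation 546 nm, emission 595 nm. C50 is the mean of three determinations. Kapp = 1.26/C50 × 10^7.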

786-0 [2] = test: Percent growth of renal 786-0 cell line at compound concentration 10e-6 was determined; format: functional, Homo sapiens
Method in brief: (§1)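 Cells in the NCI panel were exposed for 48 h to 10^-8, 10^-6 and 10^-4 or 10^-5 M drug. Growth is given as percent of untreated control (100%). Negative values are the percent of cells killed relative to the initial cell number.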

RPMI-8226 [3] = test: Percent growth of leukemia RPMI-8226 cell line at compound concentration 10e-6 was determined; format: functional, Homo sapiens; method in brief: as §1
OVCAR-4 [4] = test: Percent growth of ovarian OVCAR-4 cell line at compound concentration 10e-8 was determined; format: functional, Homo sapiens; method in brief: as §1
786-0 [5] = test: Percent growth of renal 786-0 cell line at compound concentration 10e-8 was determined; format: functional, Homo sapiens; method in brief: as §1
HCT-116 [6] = test: Percent growth of colon HCT116 cell line at compound concentration 10e-6 was determined; format: functional, Homo sapiens; method in brief: as §1
HCT-116 [7] = test: Percent growth of colon HCT116 cell line at compound concentration 10e-8 was determined; format: functional, Homo sapiens; method in brief: as §1
SNB-19 [8] = test: Percent growth of CNS SNB-19 cell line at compound concentration 10e-8 was determined; format: functional, Homo sapiens; method in brief: as §1
NCI-H460 [9] = test: Percent growth of lung-NSC NCI-H460 cell line at compound concentration 10e-6 was determined; format: functional, Homo sapiens; method in brief: as §1
DU-145 [10] = test: Percent growth of prostate DU-145 cell line at compound concentration 10e-5 was determined; format: functional, Homo sapiens; method in brief: as §1
DU-145 [11] = test: Percent growth of prostate DU-145 cell line at compound concentration 10e-8 was determined; format: functional, Homo sapiens; method in brief: as §1
RPMI-8226 [12] = test: Percent growth of leukemia RPMI-8226 cell line at compound concentration 10e-8 was determined; format: functional, Homo sapiens; method in brief: as §1
OVCAR-4 [13] = test: Percent growth of ovarian OVCAR-4 cell line at compound concentration 10e-6 was determined; format: functional, Homo sapiens; method in brief: as §1
LOX IMVI [14] = test: Percent growth of melanoma LOX IMVI cell line at compound concentration 10e-6 was determined; format: functional, Homo sapiens; method in brief: as §1
MCF7 [15] = test: Percent growth of breast MCF-7 cell line at compound concentration 10e-8 was determined; format: functional, Homo sapiens; method in brief: as §1
RPMI-8226 [16] = test: Percent growth of leukemia RPMI-8226 cell line at compound concentration 10e-5 was determined; format: functional, Homo sapiens; method in brief: as §1
SNB-19 [17] = test: Percent growth of CNS SNB-19 cell line at compound concentration 10e-6 was determined; format: functional, Homo sapiens; method in brief: as §1
Homo sapiens = species on record: Homo sapiens; test: In vitro cytotoxic activity against human colon adenocarcinoma (HT-29).; format: functional
Method in brief: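 HT29 cells were seeded at 2.5 × 10^4 cells/mL of medium and drug solutions were added. Exposure lasted 144 h. IC50 is the drug concentration inhibiting cell growth by 50%. Assays were run in triplicate.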

MCF7 [18] = test: Percent growth of breast MCF-7 cell line at compound concentration 10e-6 was determined; format: functional, Homo sapiens; method in brief: as §1
NCI-H460 [19] = test: Percent growth of lung-NSC NCI-H460 cell line at compound concentration 10e-8 was determined; format: functional, Homo sapiens; method in brief: as §1
MCF7 [20] = test: Percent growth of breast MCF-7 cell line at compound concentration 10e-5 was determined; format: functional, Homo sapiens; method in brief: as §1
LOX IMVI [21] = test: Percent growth of melanoma LOX IMVI cell line at compound concentration 10e-5 was determined; format: functional, Homo sapiens; method in brief: as §1
DU-145 [22] = test: Percent growth of prostate DU-145 cell line at compound concentration 10e-6 was determined; format: functional, Homo sapiens; method in brief: as §1
SNB-19 [23] = test: Percent growth of CNS SNB-19 cell line at compound concentration 10e-5 was determined; format: functional, Homo sapiens; method in brief: as §1
NCI-H460 [24] = test: Percent growth of lung-NSC NCI-H460 cell line at compound concentration 10e-5 was determined; format: functional, Homo sapiens; method in brief: as §1
786-0 [25] = test: Percent growth of renal 786-0 cell line at compound concentration 10e-5 was determined; format: functional, Homo sapiens; method in brief: as §1
HCT-116 [26] = test: Percent growth of colon HCT116 cell line at compound concentration 10e-5 was determined; format: functional, Homo sapiens; method in brief: as §1
LOX IMVI [27] = test: Percent growth of melanoma LOX IMVI cell line at compound concentration 10e-8 was determined; format: functional, Homo sapiens; method in brief: as §1
OVCAR-4 [28] = test: Percent growth of ovarian OVCAR-4 cell line at compound concentration 10e-5 was determined; format: functional, Homo sapiens; method in brief: as §1
SNB-19 [29] = test: Percent growth of CNS SNB-19 cell line at compound concentration 10e-4 was determined; format: functional, Homo sapiens; method in brief: as §1
OVCAR-4 [30] = test: Percent growth of ovarian OVCAR-4 cell line at compound concentration 10e-4 was determined; format: functional, Homo sapiens; method in brief: as §1
786-0 [31] = test: Percent growth of renal 786-0 cell line at compound concentration 10e-4 was determined; format: functional, Homo sapiens; method in brief: as §1
NCI-H460 [32] = test: Percent growth of lung-NSC NCI-H460 cell line at compound concentration 10e-4 was determined; format: functional, Homo sapiens; method in brief: as §1
HCT-116 [33] = test: Percent growth of colon HCT116 cell line at compound concentration 10e-4 was determined; format: functional, Homo sapiens; method in brief: as §1
RPMI-8226 [34] = test: Percent growth of leukemia RPMI-8226 cell line at compound concentration 10e-4 was determined; format: functional, Homo sapiens; method in brief: as §1
DU-145 [35] = test: Percent growth of prostate DU-145 cell line at compound concentration 10e-4 was determined; format: functional, Homo sapiens; method in brief: as §1
MCF7 [36] = test: Percent growth of breast MCF-7 cell line at compound concentration 10e-4 was determined; format: functional, Homo sapiens; method in brief: as §1
LOX IMVI [37] = test: Percent growth of melanoma LOX IMVI cell line at compound concentration 10e-4 was determined; format: functional, Homo sapiens; method in brief: as §1

SMILES: CN(C)CCNC(=O)c1ccc(NCCCN(C)CCCNc2ccc(C(=O)NCCN(C)C)c3nc4ccccc4c(O)c23)c2c(O)c3ccccc3nc12
- K app [1]: 7.5e+07 M⁻¹
- Growth (786-0 [2]): -26%
- Growth (RPMI-8226 [3]): -37%
- Growth (OVCAR-4 [4]): 46%
- Growth (786-0 [5]): 30%
- Growth (HCT-116 [6]): -35%
- Growth (HCT-116 [7]): 20%
- Growth (SNB-19 [8]): 38%
- Growth (NCI-H460 [9]): -52%
- Growth (DU-145 [10]): -72%
- Growth (DU-145 [11]): 11%
- Growth (RPMI-8226 [12]): 16%
- Growth (OVCAR-4 [13]): -47%
- Growth (LOX IMVI [14]): -65%
- Growth (MCF7 [15]): 22%
- Growth (RPMI-8226 [16]): -49%
- Growth (SNB-19 [17]): -20%
- IC50 (Homo sapiens): 0.43 nM
- Growth (MCF7 [18]): -6%
- Growth (NCI-H460 [19]): 12%
- Growth (MCF7 [20]): -86%
- Growth (LOX IMVI [21]): -93%
- Growth (DU-145 [22]): -31%
- Growth (SNB-19 [23]): -55%
- Growth (NCI-H460 [24]): -90%
- Growth (786-0 [25]): -98%
- Growth (HCT-116 [26]): -96%
- Growth (LOX IMVI [27]): 30%
- Growth (OVCAR-4 [28]): -74%

SMILES: CN(C)CCNC(=O)c1ccc(NCCCN(C)CCCNc2ccc(C(=O)NCCN(C)C)c3nc4ccccc4cc23)c2cc3ccccc3nc12
- K app [1]: 9.4e+07 M⁻¹
- IC50 (Homo sapiens): 47 nM

SMILES: COc1ccc2nc3c(C(=O)NCCCN(C)CCCNC(=O)c4ccc(NCCN(C)C)c5c(O)c6cc(OC)ccc6nc45)ccc(NCCN(C)C)c3c(O)c2c1
- Growth (786-0 [2]): 1%
- Growth (RPMI-8226 [3]): -36%
- Growth (SNB-19 [29]): -85%
- Growth (OVCAR-4 [4]): 38%
- Growth (OVCAR-4 [30]): -96%
- Growth (786-0 [5]): 28%
- Growth (HCT-116 [6]): -23%
- Growth (HCT-116 [7]): 17%
- Growth (SNB-19 [8]): 38%
- Growth (NCI-H460 [9]): -10%
- Growth (DU-145 [11]): 25%
- Growth (RPMI-8226 [12]): 4%
- Growth (OVCAR-4 [13]): -21%
- Growth (786-0 [31]): -98%
- Growth (LOX IMVI [14]): -2%
- Growth (MCF7 [15]): 18%
- Growth (NCI-H460 [32]): -90%
- Growth (SNB-19 [17]): 3%
- IC50 (Homo sapiens): 2 nM
- Growth (MCF7 [18]): 0%
- Growth (NCI-H460 [19]): 9%
- Growth (HCT-116 [33]): -97%
- Growth (DU-145 [22]): -25%
- Growth (RPMI-8226 [34]): -44%
- Growth (DU-145 [35]): -77%
- Growth (MCF7 [36]): -85%
- Growth (LOX IMVI [27]): 31%
- Growth (LOX IMVI [37]): -73%

SMILES: CN(C)CCNC(=O)c1ccc(NCCN(C)C)c2c(O)c3cc([N+](=O)[O-])ccc3nc12
- IC50 (Homo sapiens): 190 nM

SMILES: CN(CCNC(=O)c1ccc(Cl)c2c(O)c3ccccc3nc12)CCNC(=O)c1ccc(Cl)c2c(O)c3ccccc3nc12
- IC50 (Homo sapiens): 5500 nM

SMILES: CN(C)CCNC(=O)c1ccc(NCCCN(C)CCCNc2ccc(C(=O)NCCN(C)C)c3nc4ccc(O)cc4c(O)c23)c2c(O)c3cc(O)ccc3nc12
- K app [1]: 7.4e+07 M⁻¹
- IC50 (Homo sapiens): 6900 nM

SMILES: O=C1c2c(O)ccc(O)c2C(=O)c2c(NCCNCCO)ccc(NCCNCCO)c21 [MITOXANTRONE]
- IC50 (Homo sapiens): 10 nM
